Assay results as given in ChEMBL document CHEMBL1144120, “In vitro evaluation of antifungal properties of phenylpropanoids and related compounds acting against dermatophytes” (1999).
In brackets after ≈: the same amount, converted by molar mass. Activity calls are given as the source filed them. The calls are words filed in the database; no cut-off is given here.

What was measured:
[1] = test system: Trichophyton mentagrophytes; test: Antifungal activity against Trichophyton mentagrophytes ATCC 9972 up to 50 ug/mL by agar dilution method; type: functional, organism-based
Procedure, shortened: (§1)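 Dermatophytes were tested by agar dilution on Sabouraud chloramphenicol agar in 96-well plates. DMSO stock solutions were serially two-fold diluted into the medium to give final concentrations of 0.10–50 µg/mL, with DMSO not exceeding 2%. Each well received 5 µL of spore suspension.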

[2] = test system: Trichophyton rubrum; test: Antifungal activity against Trichophyton rubrum C 113 up to 50 ug/mL by agar dilution method; type: functional, organism-based; procedure, shortened: as §1
[3] = test system: Epidermophyton floccosum; test: Antifungal activity against Epidermophyton floccosum C 114 up to 50 ug/mL by agar dilution method; type: functional, organism-based; procedure, shortened: as §1
[4] = test system: Nannizzia gypsea; test: Antifungal activity against Microsporum gypseum C 115 by agar dilution method; type: functional; procedure, shortened: as §1
[5] = test system: Trichophyton mentagrophytes; test: Antifungal activity against Trichophyton mentagrophytes ATCC by agar dilution method; type: functional; procedure, shortened: as §1
[6] = test system: Trichophyton rubrum; test: Antifungal activity against Trichophyton rubrum C 113 by agar dilution method; type: functional; procedure, shortened: as §1
[7] = test system: Epidermophyton floccosum; test: Antifungal activity against Epidermophyton floccosum C 114 by agar dilution method; type: functional; procedure, shortened: as §1
[8] = test system: Candida albicans; test: Antifungal activity against Candida albicans ATCC 10231 by agar dilution method; type: functional, organism-based
Procedure, shortened: (§2)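 Sabouraud chloramphenicol agar dilution in 96-well plates. Strains were grown on Sabouraud chloramphenicol agar slants for 48 h at 30 °C and suspended in sterile distilled water, adjusted to 10^6 viable cells/mL. DMSO stocks were serially two-fold diluted into the agar to give 0.10–50 µg/mL, with DMSO ≤2% final. 5 µL inoculum per well; incubated 24, 48 or 72 h at 30 °C per control growth; MIC recorded.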

[9] = test system: Saccharomyces cerevisiae; test: Antifungal activity against Saccharomyces cerevisiae ATCC 9763 by agar dilution method; type: functional, organism-based; procedure, shortened: as §2
[10] = test system: Cryptococcus neoformans; test: Antifungal activity against Cryptococcus neoformans ATCC 32264 by agar dilution method; type: functional, organism-based; procedure, shortened: as §2
[11] = test system: Aspergillus flavus; test: Antifungal activity against Aspergillus flavus ATCC 9170 by agar dilution method; type: functional, organism-based; procedure, shortened: as §2
[12] = test system: Aspergillus fumigatus; test: Antifungal activity against Aspergillus fumigatus ATCC 26934 by agar dilution method; type: functional, organism-based; procedure, shortened: as §2
[13] = test system: Aspergillus niger; test: Antifungal activity against Aspergillus niger ATCC 9029 by agar dilution method; type: functional, organism-based; procedure, shortened: as §2
[14] = test system: Microsporum canis; test: Antifungal activity against Microsporum canis C 112 by agar dilution method; type: functional; procedure, shortened: as §1
[15] = test system: Microsporum canis; test: Antifungal activity against Microsporum canis C 112 up to 50 ug/mL by agar dilution method; type: functional, organism-based; procedure, shortened: as §1
[16] = test system: Nannizzia gypsea; test: Antifungal activity against Microsporum gypseum C 115 up to 50 ug/mL by agar dilution method; type: functional, organism-based; procedure, shortened: as §1

Row | Compound | Activity [1] | Activity [2] | Activity [3] | MIC [4] [µg/mL] | MIC [5] [µg/mL] | MIC [6] [µg/mL] | MIC [7] [µg/mL] | Activity [8] | Activity [9] | Activity [10] | Activity [11] | Activity [12] | Activity [13] | MIC [14] [µg/mL] | Activity [15] | Activity [16]
1 | COc1ccc(C(O)C(C)C)cc1OC (configuration not stated) | inactive | inactive | inactive | > 50 | > 50 | > 50 | > 50 | inactive | inactive | inactive | inactive | inactive | inactive | > 50 | inactive | inactive
2 | CCC(=O)c1ccc(OC)cc1 | inactive | inactive | inactive | > 50 | > 50 | > 50 | > 50 | inactive | inactive | inactive | inactive | inactive | inactive | > 50 | inactive | inactive
3 | COc1ccc([C@H](O)[C@H](C)Br)cc1OC | inactive | inactive | inactive | > 50 | > 50 | > 50 | 50 (≈ 182 µM) | inactive | inactive | inactive | inactive | inactive | inactive | > 50 | inactive | inactive
4 | CC(C)(C)C(=O)c1ccccc1 | inactive | inactive | inactive | > 50 | > 50 | > 50 | 50 (≈ 308 µM) | inactive | inactive | inactive | inactive | inactive | inactive | > 50 | inactive | inactive
5 | CCC(O)c1ccc2c(c1)OCO2 (configuration not stated) | inactive | inactive | inactive | > 50 | > 50 | > 50 | > 50 | inactive | inactive | inactive | inactive | inactive | inactive | > 50 | inactive | inactive
6 | C=CCc1cc(OC)c(OC)c(OC)c1 | inactive | inactive | inactive | > 50 | > 50 | > 50 | > 50 | inactive | inactive | inactive | inactive | inactive | inactive | > 50 | inactive | inactive
7 | C=CCc1ccc(OC)c(OC)c1 [METHYLEUGENOL] | inactive | inactive | inactive | > 50 | > 50 | > 50 | > 50 | inactive | inactive | inactive | inactive | inactive | inactive | > 50 | inactive | inactive
